“And” between values parts separate entries of the source, which are not always exact repeats. Equal entries are not always repeated.
How the values were obtained:
Type in all cases: toxicity, cell-based
U2OS [1] = experiment: Incucyte cell viability with U2OS; conditions: human, 10 µM, compound concentration 10 uM; further: filed as whole numbers so only -1 and 0 and 1 occur
HEK-293T [2] = experiment: Incucyte cell viability with HEK293T; conditions: human, 10 µM, compound concentration 10 uM; further: filed as whole numbers so only -1 and 0 and 1 occur
Fibroblast [3] = experiment: Incucyte cell viability with human fibroblast; conditions: 10 µM, compound concentration 10 uM; further: filed as whole numbers so only -1 and 0 and 1 occur
Fibroblast [4] = experiment: Multiplex assay against human fibroblast; conditions: 10 µM, compound concentration 10 uM
Procedure, shortened: (§1)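 Four dyes were applied at seeding to live cells: Hoechst33342, BioTracker Green Microtubule Cytoskeleton Dye, MitoTracker Red and Annexin V Alexa Fluor 680. Imaging after compound addition used a CQ1 microscope at 37°C and 5% CO2. CellPathfinder machine-learning gating then sorted cells into Hoechst high-intensity objects or normal cells, normal cells into healthy, pyknosed or fragmented nuclei, and pyknosed cells into mitotic or apoptotic, with tubulin, mitochondrial-mass and membrane-permeability phenotypes given as per cents of healthy-nucleus cells.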

U2OS [5] = experiment: Multiplex assay against U2OS; conditions: human, 10 µM, compound concentration 10 uM; procedure, shortened: as §1
HEK-293T [6] = experiment: Multiplex assay against HEK293T; conditions: human, 10 µM, compound concentration 10 uM; procedure, shortened: as §1;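 on Population Tubulin-Different-Phenotype (%): share of the cells with healthy nuclei that show this phenotype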
[7] = 0 h, replicate number 1, timepoint 0 hours
[8] = 6 h, replicate number 1, timepoint 6 hours
[9] = 12 h, replicate number 1, timepoint 12 hours
[10] = 18 h, replicate number 1, timepoint 18 hours
[11] = 24 h, replicate number 1, timepoint 24 hours

Structure (SMILES): CCn1c(=O)c(-c2ccc(Cl)cc2Cl)cc2cnc(Nc3ccc(N4CCNCC4)c(F)c3)nc21
- Growth Rate (U2OS [1]; [7]): 0
- Growth Rate (U2OS [1]; [8]): 0
- Growth Rate (U2OS [1]; [9]): 0
- Growth Rate (U2OS [1]; [10]): 0
- Growth Rate (U2OS [1]; [11]): 0
- Growth Rate (HEK-293T [2]; [8]): 0
- Growth Rate (HEK-293T [2]; [9]): 0
- Growth Rate (HEK-293T [2]; [10]): 0
- Growth Rate (HEK-293T [2]; [11]): 0
- Growth Rate (Fibroblast [3]; [7]): 0
- Growth Rate (Fibroblast [3]; [8]): 0
- Growth Rate (Fibroblast [3]; [9]): 0
- Growth Rate (Fibroblast [3]; [10]): 0
- Growth Rate (Fibroblast [3]; [11]): 0
- Population Apoptotic (%) (Fibroblast [4]; 12 h, replicate 1): 33% and 53% and 60%
- Population Fragmented Nuclei (%) (Fibroblast [4]; 12 h, replicate 1): 33% and 37% and 26%
- Population Healthy Nuclei (%) (Fibroblast [4]; 12 h, replicate 1): 39% and 46% and 56%
- Population Hoechst High Intensity Objects (%) (Fibroblast [4]; 12 h, replicate 1): 69% and 59% and 37%
- Population Mitochondria Different-Phenotype (%) (Fibroblast [4]; 12 h, replicate 1): 11% and 6% and 5%
- Population Mitotic Cells (%) (Fibroblast [4]; 12 h, replicate 1): 66% and 46% and 39%
- Population Normal (%) (Fibroblast [4]; 12 h, replicate 1): 30% and 41% and 62%
- Population Pyknosed Nuclei (%) (Fibroblast [4]; 12 h, replicate 1): 27% and 16%
- Population Fragmented Nuclei (%) (Fibroblast [4]; 12 h, replicate 2): 44% and 57% and 61%
- Population Healthy Nuclei (%) (Fibroblast [4]; 12 h, replicate 2): 18% and 35% and 19%
- Population Hoechst High Intensity Objects (%) (Fibroblast [4]; 12 h, replicate 2): 50% and 51% and 70%
- Population Normal (%) (Fibroblast [4]; 12 h, replicate 2): 50% and 48% and 29%
- Total Cell Count (Fibroblast [4]; 12 h, replicate 2): 206 and 112 and 242
- Population Apoptotic (%) (Fibroblast [4]; 24 h, replicate 1): 47% and 66% and 63%
- Population Fragmented Nuclei (%) (Fibroblast [4]; 24 h, replicate 1): 40% and 37% and 23%
- Population Healthy Nuclei (%) (Fibroblast [4]; 24 h, replicate 1): 32% and 38% and 58%
- Population Hoechst High Intensity Objects (%) (Fibroblast [4]; 24 h, replicate 1): 72% and 65% and 42%
- Population Mitochondria Different-Phenotype (%) (Fibroblast [4]; 24 h, replicate 1): 14% and 20% and 7%
- Population Mitotic Cells (%) (Fibroblast [4]; 24 h, replicate 1): 52% and 33% and 36%
- Population Normal (%) (Fibroblast [4]; 24 h, replicate 1): 27% and 34% and 57%
- Population Pyknosed Nuclei (%) (Fibroblast [4]; 24 h, replicate 1): 24% and 17%
- Population Tubulin-Different-Phenotype (%) (Fibroblast [4]; 24 h, replicate 1): 33% and 32%
- Total Cell Count (Fibroblast [4]; 24 h, replicate 1): 236 and 703 and 456
- Population Apoptotic (%) (Fibroblast [4]; 24 h, replicate 2): 100% and 71% and 73%
- Population Fragmented Nuclei (%) (Fibroblast [4]; 24 h, replicate 2): 41% and 62% and 53%
- Population Healthy Nuclei (%) (Fibroblast [4]; 24 h, replicate 2): 31% and 23% and 24%
- Population Hoechst High Intensity Objects (%) (Fibroblast [4]; 24 h, replicate 2): 44% and 54% and 74%
- Population Normal (%) (Fibroblast [4]; 24 h, replicate 2): 55% and 45% and 25%
- Population Pyknosed Nuclei (%) (Fibroblast [4]; 24 h, replicate 2): 26% and 13% and 22%
- Total Cell Count (Fibroblast [4]; 24 h, replicate 2): 225 and 111 and 256
- Population Apoptotic (%) (Fibroblast [4]; 48 h, replicate 1): 35%
- Population Fragmented Nuclei (%) (Fibroblast [4]; 48 h, replicate 1): 36%
- Population Healthy Nuclei (%) (Fibroblast [4]; 48 h, replicate 1): 46%
- Population Hoechst High Intensity Objects (%) (Fibroblast [4]; 48 h, replicate 1): 67%
- Population Membrane Permeable-Phenotype (%) (Fibroblast [4]; 48 h, replicate 1): 30%
- Population Mitochondria Different-Phenotype (%) (Fibroblast [4]; 48 h, replicate 1): 15%
- Population Mitotic Cells (%) (Fibroblast [4]; 48 h, replicate 1): 64%
- Population Normal (%) (Fibroblast [4]; 48 h, replicate 1): 32%
- Population Pyknosed Nuclei (%) (Fibroblast [4]; 48 h, replicate 1): 16%
- Population Tubulin-Different-Phenotype (%) (Fibroblast [4]; 48 h, replicate 1): 15%
- Total Cell Count (Fibroblast [4]; 48 h, replicate 1): 255
- Population Apoptotic (%) (Fibroblast [4]; 48 h, replicate 2): 71%
- Population Fragmented Nuclei (%) (Fibroblast [4]; 48 h, replicate 2): 60%
- Population Healthy Nuclei (%) (Fibroblast [4]; 48 h, replicate 2): 31%
- Population Hoechst High Intensity Objects (%) (Fibroblast [4]; 48 h, replicate 2): 76%
- Population Membrane Permeable-Phenotype (%) (Fibroblast [4]; 48 h, replicate 2): 65%
- Population Mitochondria Different-Phenotype (%) (Fibroblast [4]; 48 h, replicate 2): 7%
- Population Mitotic Cells (%) (Fibroblast [4]; 48 h, replicate 2): 28%
- Population Normal (%) (Fibroblast [4]; 48 h, replicate 2): 23%
- Population Pyknosed Nuclei (%) (Fibroblast [4]; 48 h, replicate 2): 8%
- Total Cell Count (Fibroblast [4]; 48 h, replicate 2): 348
- Population Apoptotic (%) (U2OS [5]; 12 h, replicate 1): 97% and 89% and 38%
- Population Normal (%) (U2OS [5]; 12 h, replicate 1): 31% and 45% and 92%
- Total Cell Count (U2OS [5]; 12 h, replicate 1): 204 and 465 and 202
- Population Apoptotic (%) (U2OS [5]; 12 h, replicate 2): 100% and 88% and 46%
- Population Fragmented Nuclei (%) (U2OS [5]; 12 h, replicate 2): 44% and 21% and 19%
- Population Membrane Permeable-Phenotype (%) (U2OS [5]; 12 h, replicate 2): 71% and 78%
- Population Normal (%) (U2OS [5]; 12 h, replicate 2): 50% and 40% and 80%
- Total Cell Count (U2OS [5]; 12 h, replicate 2): 206 and 130 and 83
- Population Apoptotic (%) (U2OS [5]; 24 h, replicate 1): 87% and 91% and 60%
- Population Fragmented Nuclei (%) (U2OS [5]; 24 h, replicate 1): 22% and 8%
- Population Normal (%) (U2OS [5]; 24 h, replicate 1): 40% and 34% and 89%
- Population Pyknosed Nuclei (%) (U2OS [5]; 24 h, replicate 1): 50% and 40% and 25%
- Total Cell Count (U2OS [5]; 24 h, replicate 1): 436 and 206 and 232
- Population Apoptotic (%) (U2OS [5]; 24 h, replicate 2): 100% and 53%
- Population Fragmented Nuclei (%) (U2OS [5]; 24 h, replicate 2): 41% and 39%
- Population Healthy Nuclei (%) (U2OS [5]; 24 h, replicate 2): 31% and 45% and 50%
- Population Pyknosed Nuclei (%) (U2OS [5]; 24 h, replicate 2): 26% and 15% and 27%
- Population Tubulin-Different-Phenotype (%) (U2OS [5]; 24 h, replicate 2): 84% and 86% and 29%
- Total Cell Count (U2OS [5]; 24 h, replicate 2): 225 and 118 and 97
- Population Apoptotic (%) (U2OS [5]; 48 h, replicate 1): 90%
- Population Fragmented Nuclei (%) (U2OS [5]; 48 h, replicate 1): 48%
- Population Healthy Nuclei (%) (U2OS [5]; 48 h, replicate 1): 10%
- Population Hoechst High Intensity Objects (%) (U2OS [5]; 48 h, replicate 1): 59%
- Population Membrane Permeable-Phenotype (%) (U2OS [5]; 48 h, replicate 1): 75%
- Population Mitochondria Different-Phenotype (%) (U2OS [5]; 48 h, replicate 1): 62%
- Population Mitotic Cells (%) (U2OS [5]; 48 h, replicate 1): 9%
- Population Normal (%) (U2OS [5]; 48 h, replicate 1): 40%
- Population Pyknosed Nuclei (%) (U2OS [5]; 48 h, replicate 1): 41%
- Population Tubulin-Different-Phenotype (%) (U2OS [5]; 48 h, replicate 1): 75%
- Total Cell Count (U2OS [5]; 48 h, replicate 1): 620
- Population Apoptotic (%) (U2OS [5]; 48 h, replicate 2): 100%
- Population Fragmented Nuclei (%) (U2OS [5]; 48 h, replicate 2): 43%
- Population Healthy Nuclei (%) (U2OS [5]; 48 h, replicate 2): 26%
- Population Hoechst High Intensity Objects (%) (U2OS [5]; 48 h, replicate 2): 56%
- Population Membrane Permeable-Phenotype (%) (U2OS [5]; 48 h, replicate 2): 100%
- Population Mitochondria Different-Phenotype (%) (U2OS [5]; 48 h, replicate 2): 91%
- Population Mitotic Cells (%) (U2OS [5]; 48 h, replicate 2): 0%
- Population Normal (%) (U2OS [5]; 48 h, replicate 2): 43%
- Population Pyknosed Nuclei (%) (U2OS [5]; 48 h, replicate 2): 30%
- Population Tubulin-Different-Phenotype (%) (U2OS [5]; 48 h, replicate 2): 91%
- Total Cell Count (U2OS [5]; 48 h, replicate 2): 227
- Population Fragmented Nuclei (%) (HEK-293T [6]; 12 h, replicate 1): 32% and 25% and 19%
- Population Hoechst High Intensity Objects (%) (HEK-293T [6]; 12 h, replicate 1): 51% and 56% and 22%
- Population Membrane Permeable-Phenotype (%) (HEK-293T [6]; 12 h, replicate 1): 0% and 19% and 5%
- Population Normal (%) (HEK-293T [6]; 12 h, replicate 1): 48% and 43% and 77%
- Population Pyknosed Nuclei (%) (HEK-293T [6]; 12 h, replicate 1): 63% and 42% and 26%
- Population Tubulin-Different-Phenotype (%) (HEK-293T [6]; 12 h, replicate 1): 40% and 64% and 37%
- Population Tubulin-Different-Phenotype (%) (HEK-293T [6]; 12 h, replicate 2): 85% and 75% and 43%
- Population Fragmented Nuclei (%) (HEK-293T [6]; 24 h, replicate 1): 38% and 33% and 20%
- Population Normal (%) (HEK-293T [6]; 24 h, replicate 1): 40% and 41% and 81%
- Total Cell Count (HEK-293T [6]; 24 h, replicate 1): 280 and 738 and 614
- Population Fragmented Nuclei (%) (HEK-293T [6]; 24 h, replicate 2): 16% and 32% and 12%
- Population Healthy Nuclei (%) (HEK-293T [6]; 24 h, replicate 2): 43% and 40% and 83%
- Population Normal (%) (HEK-293T [6]; 24 h, replicate 2): 39% and 33% and 93%
- Population Tubulin-Different-Phenotype (%) (HEK-293T [6]; 24 h, replicate 2): 75% and 91% and 46%
- Population Apoptotic (%) (HEK-293T [6]; 48 h, replicate 1): 75%
- Population Fragmented Nuclei (%) (HEK-293T [6]; 48 h, replicate 1): 46%
- Population Healthy Nuclei (%) (HEK-293T [6]; 48 h, replicate 1): 3%
- Population Hoechst High Intensity Objects (%) (HEK-293T [6]; 48 h, replicate 1): 56%
- Population Membrane Permeable-Phenotype (%) (HEK-293T [6]; 48 h, replicate 1): 0%
- Population Mitochondria Different-Phenotype (%) (HEK-293T [6]; 48 h, replicate 1): 25%
- Population Mitotic Cells (%) (HEK-293T [6]; 48 h, replicate 1): 24%
- Population Normal (%) (HEK-293T [6]; 48 h, replicate 1): 43%
- Population Pyknosed Nuclei (%) (HEK-293T [6]; 48 h, replicate 1): 50%
- Population Tubulin-Different-Phenotype (%) (HEK-293T [6]; 48 h, replicate 1): 0%
- Total Cell Count (HEK-293T [6]; 48 h, replicate 1): 280
- Population Apoptotic (%) (HEK-293T [6]; 48 h, replicate 2): 100%
- Population Fragmented Nuclei (%) (HEK-293T [6]; 48 h, replicate 2): 32%
- Population Healthy Nuclei (%) (HEK-293T [6]; 48 h, replicate 2): 38%
- Population Hoechst High Intensity Objects (%) (HEK-293T [6]; 48 h, replicate 2): 63%
- Population Membrane Permeable-Phenotype (%) (HEK-293T [6]; 48 h, replicate 2): 7%
- Population Mitochondria Different-Phenotype (%) (HEK-293T [6]; 48 h, replicate 2): 92%
- Population Mitotic Cells (%) (HEK-293T [6]; 48 h, replicate 2): 0%
- Population Normal (%) (HEK-293T [6]; 48 h, replicate 2): 36%
- Population Pyknosed Nuclei (%) (HEK-293T [6]; 48 h, replicate 2): 28%
- Population Tubulin-Different-Phenotype (%) (HEK-293T [6]; 48 h, replicate 2): 82%
- Total Cell Count (HEK-293T [6]; 48 h, replicate 2): 296

From ChEMBL document CHEMBL4689842, “EUbOPEN Chemogenomics Library wave 1” (2021)
